Assay results from ChEMBL document CHEMBL1914395, “Design, synthesis, and biological evaluation of callophycin A and analogues as potential chemopreventive and anticancer agents” (Bioorg Med Chem, 2011).

Key:
Aromatase = biological target: T1, Aromatase (Homo sapiens, UniProt P11511); experiment: Inhibition of aromatase at 50 uM after 10 mins preincubation by plate reader relative to control
T1 sequence (P11511 whole entry): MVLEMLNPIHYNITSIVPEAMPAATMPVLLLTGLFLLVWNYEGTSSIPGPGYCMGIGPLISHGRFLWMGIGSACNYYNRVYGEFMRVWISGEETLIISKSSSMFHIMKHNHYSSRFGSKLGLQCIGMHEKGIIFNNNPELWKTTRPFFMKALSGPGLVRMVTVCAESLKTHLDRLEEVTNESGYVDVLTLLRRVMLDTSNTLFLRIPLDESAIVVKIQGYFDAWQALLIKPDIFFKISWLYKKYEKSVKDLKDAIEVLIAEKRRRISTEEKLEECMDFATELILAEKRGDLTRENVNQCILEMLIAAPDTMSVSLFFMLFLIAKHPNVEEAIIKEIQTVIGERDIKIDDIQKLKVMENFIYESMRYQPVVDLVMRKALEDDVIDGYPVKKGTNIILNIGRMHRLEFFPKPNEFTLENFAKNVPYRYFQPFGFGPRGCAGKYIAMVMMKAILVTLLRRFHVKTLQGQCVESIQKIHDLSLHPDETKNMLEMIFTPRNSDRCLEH
In short: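 CYP19 enzyme. Compound pre-incubated 10 min with an NADPH-regenerating system (NADP+, glucose 6-phosphate, G6PDH, MgCl2, albumin) in 50 mM potassium phosphate pH 7.4. Enzyme and 0.4 μM dibenzylfluorescein substrate then added, 30 min at 37 °C. Quenched with 2 N NaOH and incubated a further 2 h at 37 °C. Fluorescence read at ex 485/em 530 nm. Compound tested at 50 μM.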

[1] = biological target: T2, Nitric oxide synthase, inducible (Mus musculus) (UniProt P29477); experiment: Inhibition of iNOS-mediated nitric oxide production in LPS-stimulated mouse RAW 264.7 cells assessed as cell survival at 50 uM pretreated 15 mins before LPS challenge measured after 20 hrs relative to control; type: cell-based
T2 sequence (whole entry): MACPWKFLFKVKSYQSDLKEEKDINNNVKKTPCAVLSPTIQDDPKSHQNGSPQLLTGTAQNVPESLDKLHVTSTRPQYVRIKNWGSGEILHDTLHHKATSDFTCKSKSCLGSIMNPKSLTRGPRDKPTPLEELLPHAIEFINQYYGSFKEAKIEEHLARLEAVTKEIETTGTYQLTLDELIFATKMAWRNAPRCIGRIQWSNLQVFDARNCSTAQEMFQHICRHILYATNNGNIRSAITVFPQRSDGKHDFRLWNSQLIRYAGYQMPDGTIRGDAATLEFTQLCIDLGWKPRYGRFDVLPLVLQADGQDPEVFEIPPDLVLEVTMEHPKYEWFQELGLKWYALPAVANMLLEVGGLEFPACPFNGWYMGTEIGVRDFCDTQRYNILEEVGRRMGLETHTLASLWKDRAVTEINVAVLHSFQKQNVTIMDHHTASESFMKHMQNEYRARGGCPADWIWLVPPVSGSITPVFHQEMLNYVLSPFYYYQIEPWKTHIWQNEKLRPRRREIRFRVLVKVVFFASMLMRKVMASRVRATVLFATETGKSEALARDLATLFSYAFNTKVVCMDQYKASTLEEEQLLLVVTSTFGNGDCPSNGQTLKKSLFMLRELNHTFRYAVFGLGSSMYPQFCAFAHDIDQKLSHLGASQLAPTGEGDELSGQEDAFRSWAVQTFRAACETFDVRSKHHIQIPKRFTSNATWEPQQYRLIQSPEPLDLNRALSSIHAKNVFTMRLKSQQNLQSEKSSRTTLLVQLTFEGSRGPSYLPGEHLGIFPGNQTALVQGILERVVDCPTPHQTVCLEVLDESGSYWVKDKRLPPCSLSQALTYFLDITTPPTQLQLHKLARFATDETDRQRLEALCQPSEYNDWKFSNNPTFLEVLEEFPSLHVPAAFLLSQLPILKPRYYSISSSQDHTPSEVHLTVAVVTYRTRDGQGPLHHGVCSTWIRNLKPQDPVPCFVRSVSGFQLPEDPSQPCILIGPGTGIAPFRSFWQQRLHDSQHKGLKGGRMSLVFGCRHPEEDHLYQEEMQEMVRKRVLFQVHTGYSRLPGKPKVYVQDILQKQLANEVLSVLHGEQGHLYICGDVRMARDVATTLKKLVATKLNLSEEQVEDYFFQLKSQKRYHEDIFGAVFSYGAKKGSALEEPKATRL
In short: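 RAW 264.7 cells were incubated at 37°C, 5% CO2 for 24 h. They were then exposed to compound for 15 min before LPS (1 μg/mL) was added for 20 h. Cytotoxicity was measured by SRB staining under the same conditions. Survival is expressed as % relative to vehicle-treated controls at 50 μM.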

HEK293 [2] = experiment: Inhibition of TNF-alpha-induced NFkappaB activation in human HEK293 cells at 50 uM after 6 hrs by luciferase assay relative to control; type: cell-based
In short: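 Cells incubated 6 h with TNFα plus test compound, then luciferase activity measured. Results expressed as percent of TNFα-treated control. Screening concentration 50 μM.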

HEK293 [3] = experiment: Inhibition of TNF-alpha-induced NFkappaB activation in human HEK293 cells assessed as cell survival at 50 uM after 6 hrs by luciferase assay relative to control; type: cell-based
[4] = biological target: NAD(P)H dehydrogenase [quinone] 1 (Mus musculus) (UniProt Q64669); experiment: Induction of quinone reductase 1 activity in mouse Hepa-1c1c7 cells assessed as cell survival at 50 uM by MTT assay relative to control; type: cell-based
MCF7 = experiment: Antiproliferative activity against human MCF7 cells assessed as survival at 50 uM after 72 hrs by SRB assay relative to control; type: functional; conditions: MCF7, 72 h, read-out: Survival
In short: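 MCF7 cells (1 × 10^4 per well) were plated onto compound and kept at 37°C, 5% CO2 for 72 h. Cells were fixed in 10% TCA for 30 min and stained with 0.4% SRB in 1% acetic acid for 30 min. Bound dye was dissolved in 10 mM Tris (pH 10.0) and read at 515 nm. Survival is given as % of DMSO-treated controls, screened at 50 μM.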

[5] = biological target: NAD(P)H dehydrogenase [quinone] 1 (Mus musculus) (UniProt Q64669); experiment: Induction of quinone reductase 1 activity in mouse Hepa-1c1c7 cells at 50 uM by MTT assay relative to untreated control; type: cell-based
In short: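 Hepa 1c1c7 murine hepatoma cells treated with compound at 50 μM. QR1 measured by NADPH-dependent, menadiol-mediated reduction of MTT to formazan. Protein measured by crystal violet staining of identical plates. Specific activity is nmol formazan per mg protein per min. Induction ratio is treated versus DMSO-treated control.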

[6] = biological target: T2, Nitric oxide synthase, inducible (Mus musculus); experiment: Inhibition of iNOS-mediated nitric oxide production in LPS-stimulated mouse RAW 264.7 cells at 50 uM pretreated 15 mins before LPS challenge measured after 20 hrs relative to control; type: cell-based
In short: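 RAW 264.7 cells cultured 24 h at 37°C, then given serially diluted compounds for 15 min before LPS (1 μg/mL) for 20 h. Nitrite in the medium measured with Griess reagent at 540 nm against a sodium nitrite standard curve. Cytotoxicity checked by SRB under the same conditions.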

Sequence of NAD(P)H dehydrogenase [quinone] 1 (Mus musculus) (Q64669 whole entry): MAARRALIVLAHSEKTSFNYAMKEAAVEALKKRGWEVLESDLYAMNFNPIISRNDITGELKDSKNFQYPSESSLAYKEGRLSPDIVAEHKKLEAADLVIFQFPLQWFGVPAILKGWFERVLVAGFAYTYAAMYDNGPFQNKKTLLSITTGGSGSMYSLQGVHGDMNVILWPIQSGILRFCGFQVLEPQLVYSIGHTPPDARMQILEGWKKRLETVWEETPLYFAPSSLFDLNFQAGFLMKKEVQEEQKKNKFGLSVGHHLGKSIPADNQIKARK

SMILES | inhibition at 50 µM (Aromatase) | Survival [1] | inhibition (HEK293 [2]) | Survival (HEK293 [3]) | Survival [4] | viability at 50 µM (MCF7) | Ratio [5] | inhibition [6]
O=C(O)[C@H]1Cc2c([nH]c3ccccc23)CN1CC1CC1 | 31.5% | 130% | 48.4% | 169% | 102% | 113% | 1.8 | 
O=C(O)[C@@H]1Cc2c([nH]c3ccccc23)CN1 [CYCLOMETHYLTRYPTOPHAN] | 20.7% | 100% | 4.6% | 103% | 99.2% |  | 1.1 | 2%
COC(=O)[C@@H]1Cc2c([nH]c3ccccc23)CN1S(C)(=O)=O | 30.5% | 91.9% | 38.6% | 153% | 85.8% | 72.5% | 1.6 | 10.6%
C=CCOC(=O)N1Cc2[nH]c3ccccc3c2C[C@@H]1C(=O)O | 32.9% | 134% | 49.4% | 204% | 93.8% | 102% | 1.9 | -4%
Cc1ccc(S(=O)(=O)N2Cc3[nH]c4ccccc4c3C[C@@H]2C(=O)O)cc1 | 23% | 102% | 26% | 195% | 93.8% | 99.8% | 1.2 | 2.9%
Cc1ccc(S(=O)(=O)N2Cc3[nH]c4ccccc4c3C[C@H]2C(=O)O)cc1 | 16.9% | 85.5% | 42.5% | 272% | 88.8% | 96.5% | 1.4 | 7%
O=C(O)[C@H]1Cc2c([nH]c3ccccc23)CN1Cc1ccc(O)cc1 | 38.4% | 94.7% | 54.6% | 133% | 91.2% | 71.1% | 1.5 | 27.8%
C#CCN1Cc2[nH]c3ccccc3c2C[C@@H]1C(=O)O | 23.5% | 87.9% | -7.7% | 72.7% | 94.6% | 107% | 1.6 | 16.4%
O=C(O)[C@H]1Cc2c([nH]c3ccccc23)CN1 | 34.9% | 95.9% |  | 95.4% | 90.7% |  | 0.8 | 3.5%
C#CCN1Cc2[nH]c3ccccc3c2C[C@H]1C(=O)OC | 24.4% | 84.4% | 21.1% | 117% | 89.6% | 81.1% | 1.7 | 22.3%
COC(=O)[C@H]1Cc2c([nH]c3ccccc23)CN1S(=O)(=O)c1ccc(C)cc1 | 28.2% | 91.4% | 25.2% | 114% | 85.8% |  | 1.3 | 7.4%
CS(=O)(=O)N1Cc2[nH]c3ccccc3c2C[C@@H]1C(=O)O | 30.7% | 93.1% | -2.3% | 178% | 80.6% | 88.7% | 1.9 | 5%
O=C(O)[C@H]1Cc2c([nH]c3ccccc23)CN1Cc1ccccc1 | 19.2% | 109% | 41.8% | 89.5% | 108% |  | 1.8 | 9.9%
COC(=O)[C@H]1Cc2c([nH]c3ccccc23)CN1CC1CC1 | 37.9% | 124% | 29.9% | 254% | 81.8% | 102% | 1.8 | 5.6%
CS(=O)(=O)N1Cc2[nH]c3ccccc3c2C[C@H]1C(=O)O | 26.5% | 94.2% | 51.1% | 256% | 96.7% |  | 1.1 | 6.4%
